The target in one data set is Stromelysin-1 (Homo sapiens, UniProt P08254). As to the kind of experiment: Activity against human stromelysin (MMP-3). Put shortly:
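Fluorogenic stromelysin assay: human enzyme 10 nM in pH 7.6 Tris buffer (200 mM NaCl, 5 mM CaCl2, 20 μM ZnSO4, 0.05% Brij 35). Inhibitors ran from 10 000 to 0.057 nM in 3-fold steps. Ki came from % inhibition vs log[inhibitor], with substrate far below Km.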

The nature of data set [1]: Half-life period for the activity is tested at pH 6.8. It is filed as ADME. Put shortly: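 Inhibitor at 20 μM in 20 mM sodium phosphate, pH 6.8, held at 30 °C. Aliquots were injected every 3 h over 24 h onto C18 reverse-phase HPLC with a 5–60% acetonitrile gradient containing 0.1% TFA.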
For data set [2], the target named is Matrix metalloproteinase-9 (Homo sapiens, UniProt P14780). As to the kind of experiment: Activity against human gelatinase (MMP-9). Put shortly:
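Human gelatinase at 1 nM in pH 7.6 Tris buffer (200 mM NaCl, 5 mM CaCl2, 20 μM ZnSO4, 0.05% Brij 35), with inhibitors at 3-fold dilutions from 10 000 to 0.057 nM. Ki came from % inhibition vs log concentration, with substrate far below Km.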

Another data set deals with T1, Interstitial collagenase (Homo sapiens, UniProt P03956).
T1 sequence (P03956 whole entry): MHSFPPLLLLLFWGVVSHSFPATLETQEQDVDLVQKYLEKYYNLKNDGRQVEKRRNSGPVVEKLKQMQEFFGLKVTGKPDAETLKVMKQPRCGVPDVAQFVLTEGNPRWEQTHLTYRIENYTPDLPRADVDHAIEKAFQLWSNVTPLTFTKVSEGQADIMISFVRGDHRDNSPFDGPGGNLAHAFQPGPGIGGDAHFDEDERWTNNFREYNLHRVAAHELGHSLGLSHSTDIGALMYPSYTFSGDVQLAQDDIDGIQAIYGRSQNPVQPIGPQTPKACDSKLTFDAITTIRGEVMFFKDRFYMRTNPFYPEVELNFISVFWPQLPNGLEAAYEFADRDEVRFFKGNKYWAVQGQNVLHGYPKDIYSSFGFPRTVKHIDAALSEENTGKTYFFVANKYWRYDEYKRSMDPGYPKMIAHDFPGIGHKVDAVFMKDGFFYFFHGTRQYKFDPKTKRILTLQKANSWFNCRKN
As to the kind of experiment: Activity against human collagenase (MMP-1).

Some results are limits rather than exact numbers.

Stromelysin-1, sequence (P08254 whole entry): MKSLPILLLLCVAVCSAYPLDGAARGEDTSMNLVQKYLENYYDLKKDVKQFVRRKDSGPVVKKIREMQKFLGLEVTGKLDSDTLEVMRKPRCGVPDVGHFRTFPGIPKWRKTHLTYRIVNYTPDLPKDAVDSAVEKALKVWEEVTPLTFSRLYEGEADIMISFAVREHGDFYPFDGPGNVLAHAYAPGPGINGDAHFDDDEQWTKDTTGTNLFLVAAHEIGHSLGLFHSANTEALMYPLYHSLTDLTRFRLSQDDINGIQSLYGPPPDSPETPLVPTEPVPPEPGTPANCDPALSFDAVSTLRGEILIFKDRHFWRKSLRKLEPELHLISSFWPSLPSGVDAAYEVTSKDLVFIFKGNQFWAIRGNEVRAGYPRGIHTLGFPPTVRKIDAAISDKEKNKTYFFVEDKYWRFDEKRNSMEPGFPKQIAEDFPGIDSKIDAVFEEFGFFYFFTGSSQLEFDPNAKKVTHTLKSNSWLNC
Matrix metalloproteinase-9, sequence (P14780 whole entry): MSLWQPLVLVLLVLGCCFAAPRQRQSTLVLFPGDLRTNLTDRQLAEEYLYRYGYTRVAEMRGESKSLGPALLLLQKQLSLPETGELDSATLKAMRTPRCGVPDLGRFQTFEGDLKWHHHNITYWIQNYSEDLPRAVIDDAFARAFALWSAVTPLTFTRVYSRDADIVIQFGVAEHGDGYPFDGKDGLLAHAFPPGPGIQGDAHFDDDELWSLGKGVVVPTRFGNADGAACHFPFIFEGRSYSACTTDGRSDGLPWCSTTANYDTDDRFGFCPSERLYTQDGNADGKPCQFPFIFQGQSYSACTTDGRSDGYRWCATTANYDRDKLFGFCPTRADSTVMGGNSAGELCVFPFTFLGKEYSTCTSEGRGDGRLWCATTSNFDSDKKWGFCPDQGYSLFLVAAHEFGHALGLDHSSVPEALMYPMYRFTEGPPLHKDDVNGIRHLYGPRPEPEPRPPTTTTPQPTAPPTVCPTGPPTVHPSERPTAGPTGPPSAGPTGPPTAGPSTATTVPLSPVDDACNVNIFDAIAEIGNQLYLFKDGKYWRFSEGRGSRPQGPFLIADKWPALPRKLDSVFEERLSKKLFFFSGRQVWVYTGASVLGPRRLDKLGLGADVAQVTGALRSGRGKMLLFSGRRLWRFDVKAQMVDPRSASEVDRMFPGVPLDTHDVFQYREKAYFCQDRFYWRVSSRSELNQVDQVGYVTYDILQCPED

In general, IC50 refers to the midpoint of a concentration-inhibition curve. Low values mean higher potency, high ones lower potency. As a reminder, the half-life is the time in which the quantity being followed falls by half. `CNC(=O)[C@H](Cc1ccccc1)NC(=O)[C@H](CC(C)C)N[C@H](CCN1Cc2cc3ccccc3cc2C1=O)C(=O)O`: the half-inhibitory concentration (IC50) came out at 7880 nM against Stromelysin-1, 63 nM in data set [2] and 211 nM on Interstitial collagenase. The same compound registered a half-life in data set [1] greater than 100 h.
For `CNC(=O)[C@H](CC(C)C)NC(=O)[C@H](CC(C)C)N[C@H](CCN1C(=O)c2cc3ccccc3cc2C1=O)C(=O)O` the same measures were 1300 nM, 11 nM, 49 nM and 27 h.

The values above are taken from ChEMBL document CHEMBL1127698, “Matrix metalloproteinase inhibitors containing a (carboxyalkyl)amino zinc ligand: modification of the P1 and P2' residues” (J Med Chem, 1994).
